From ChEMBL document CHEMBL3297693, “Novel 3-arylfuran-2(5H)-one-fluoroquinolone hybrid: design, synthesis and evaluation as antibacterial agent” (Bioorg Med Chem, 2014)
pIC50: −log10 of the molar value. Values after ≈ are worked out from the molar mass of the structure shown.

Test system: Escherichia coli
Assay: Antimicrobial activity against multiple drug-resistant Escherichia coli ATCC 35218 after 8 to 10 hrs by MTT proliferation assay
Format: functional
Summary of the method: (§1)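 Broth microdilution in LB medium in 96-well plates, inoculum about 10⁵ cfu/mL, serially diluted compounds, sterile medium as blank control. MTT (3 mg/mL in PBS) added, then 4–5 h at room temperature. Dye extracted with SDS lysis buffer (10% SDS, 5% isopropanol, pH about 3.5) for 8–10 h at room temperature. Absorbance read at 570 nm, control OD 1.0–2.0. MIC₅₀ reported.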

With CCn1cc(C(=O)O)c(=O)c2cc(F)c(N3CCN(CCOC4=C(c5ccc(Cl)cc5)C(=O)OC4)CC3)cc21 as the compound, how does the MIC50 read?
The MIC50 was 19.5 µg/mL (≈ 35.1 µM).

Which MIC50 does the source give for CCn1cc(C(=O)O)c(=O)c2cc(F)c(N3CCN(CCOC4=C(c5ccc(Cl)cc5)C(=O)OC4)CC3)nc21 here?
Its MIC50 is 9.6 µg/mL (≈ 17.2 µM).

Which MIC50 does the source give for O=C1OCC(OCCN2CCN(c3cc4c(cc3F)c(=O)c(C(=O)O)cn4-c3ccc(F)cc3)CC2)=C1c1ccc(Cl)cc1 here?
Its MIC50 is 1.7 µg/mL (≈ 2.73 µM).

For O=C1OCC(OCCN2CCN(c3cc4c(cc3F)c(=O)c(C(=O)O)cn4C3CC3)CC2)=C1c1ccc(Cl)cc1, which MIC50 is on record?
The MIC50 was 1.3 µg/mL (≈ 2.29 µM).

With O=C1OCC(OCCN2CCN(c3cc4c(cc3F)c(=O)c(C(=O)O)cn4-c3ccc(F)cc3)CC2)=C1c1cccc(Br)c1 as the compound, how does the MIC50 read?
Its MIC50 is 4.4 µg/mL (≈ 6.6 µM).

With CCn1cc(C(=O)O)c(=O)c2cc(F)c(N3CCN(CCOC4=C(c5cccc(Br)c5)C(=O)OC4)CC3)nc21 as the compound, how does the MIC50 read?
The MIC50 was 12.2 µg/mL (≈ 20.3 µM).

For CCn1cc(C(=O)O)c(=O)c2cc(F)c(N3CCN(CCOC4=C(c5ccc(Br)cc5)C(=O)OC4)CC3)cc21, which MIC50 is on record?
Its MIC50 is 13.5 µg/mL (≈ 22.5 µM).

Which MIC50 does the source give for O=C1OCC(OCCN2CCN(c3cc4c(cc3F)c(=O)c(C(=O)O)cn4-c3ccc(F)cc3)CC2)=C1c1ccc(Br)cc1 here?
The MIC50 was 4.2 µg/mL (≈ 6.3 µM).

Which MIC50 does the source give for O=C1OCC(OCCN2CCN(c3cc4c(cc3F)c(=O)c(C(=O)O)cn4C3CC3)CC2)=C1c1ccc(Br)cc1 here?
Its MIC50 is 3.8 µg/mL (≈ 6.2 µM).

With Cc1ccc(C2=C(OCCN3CCN(c4cc5c(cc4F)c(=O)c(C(=O)O)cn5-c4ccc(F)cc4)CC3)COC2=O)cc1 as the compound, how does the MIC50 read?
Its MIC50 is 2 µg/mL (≈ 3.32 µM).

Which MIC50 does the source give for Cc1ccc(C2=C(OCCN3CCN(c4cc5c(cc4F)c(=O)c(C(=O)O)cn5C4CC4)CC3)COC2=O)cc1 here?
The MIC50 was 1.9 µg/mL (≈ 3.47 µM).

With COc1ccc(C2=C(OCCN3CCN(c4cc5c(cc4F)c(=O)c(C(=O)O)cn5C4CC4)CC3)COC2=O)cc1 as the compound, how does the MIC50 read?
The MIC50 was 23.5 µg/mL (≈ 41.7 µM).

For O=C1OCC(OCCN2CCN(c3cc4c(cc3F)c(=O)c(C(=O)O)cn4-c3ccc(F)cc3)CC2)=C1c1ccccc1OCc1ccccc1, which MIC50 is on record?
Its MIC50 is 2.8 µg/mL (≈ 4.04 µM).

For O=C(O)c1cn(C2CC2)c2cc(N3CCNCC3)c(F)cc2c1=O [CIPROFLOXACIN], which MIC50 is on record?
Its MIC50 is 5.65 µg/mL (≈ 17.1 µM).

Test system: Bacillus subtilis
Assay: Antimicrobial activity against tetracycline-resistant Bacillus subtilis ATCC 6633 after 8 to 10 hrs by MTT proliferation assay
Format: functional
Summary of the method: as §1

With CCn1cc(C(=O)O)c(=O)c2cc(F)c(N3CCN(CCOC4=C(c5ccc(Cl)cc5)C(=O)OC4)CC3)cc21 as the compound, how does the MIC50 read?
Its MIC50 is 18.5 µg/mL (≈ 33.3 µM).

With CCn1cc(C(=O)O)c(=O)c2cc(F)c(N3CCN(CCOC4=C(c5ccc(Cl)cc5)C(=O)OC4)CC3)nc21 as the compound, how does the MIC50 read?
The MIC50 was 13.2 µg/mL (≈ 23.7 µM).

With O=C1OCC(OCCN2CCN(c3cc4c(cc3F)c(=O)c(C(=O)O)cn4-c3ccc(F)cc3)CC2)=C1c1ccc(Cl)cc1 as the compound, how does the MIC50 read?
The MIC50 was 0.51 µg/mL (≈ 0.82 µM).

For O=C1OCC(OCCN2CCN(c3cc4c(cc3F)c(=O)c(C(=O)O)cn4C3CC3)CC2)=C1c1ccc(Cl)cc1, which MIC50 is on record?
Its MIC50 is 0.16 µg/mL (≈ 0.282 µM).

For O=C1OCC(OCCN2CCN(c3cc4c(cc3F)c(=O)c(C(=O)O)cn4-c3ccc(F)cc3)CC2)=C1c1cccc(Br)c1, which MIC50 is on record?
The MIC50 was 0.43 µg/mL (≈ 0.645 µM).

With CCn1cc(C(=O)O)c(=O)c2cc(F)c(N3CCN(CCOC4=C(c5cccc(Br)c5)C(=O)OC4)CC3)nc21 as the compound, how does the MIC50 read?
Its MIC50 is 4.7 µg/mL (≈ 7.81 µM).

Which MIC50 does the source give for CCn1cc(C(=O)O)c(=O)c2cc(F)c(N3CCN(CCOC4=C(c5ccc(Br)cc5)C(=O)OC4)CC3)cc21 here?
The MIC50 was over 25 µg/mL.

Which MIC50 does the source give for O=C1OCC(OCCN2CCN(c3cc4c(cc3F)c(=O)c(C(=O)O)cn4-c3ccc(F)cc3)CC2)=C1c1ccc(Br)cc1 here?
The MIC50 was 2.9 µg/mL (≈ 4.35 µM).

With O=C1OCC(OCCN2CCN(c3cc4c(cc3F)c(=O)c(C(=O)O)cn4C3CC3)CC2)=C1c1ccc(Br)cc1 as the compound, how does the MIC50 read?
Its MIC50 is 2.6 µg/mL (≈ 4.25 µM).

With Cc1ccc(C2=C(OCCN3CCN(c4cc5c(cc4F)c(=O)c(C(=O)O)cn5-c4ccc(F)cc4)CC3)COC2=O)cc1 as the compound, how does the MIC50 read?
Its MIC50 is 0.82 µg/mL (≈ 1.36 µM).

With Cc1ccc(C2=C(OCCN3CCN(c4cc5c(cc4F)c(=O)c(C(=O)O)cn5C4CC4)CC3)COC2=O)cc1 as the compound, how does the MIC50 read?
Its MIC50 is 0.39 µg/mL (≈ 0.712 µM).

For COc1ccc(C2=C(OCCN3CCN(c4cc5c(cc4F)c(=O)c(C(=O)O)cn5C4CC4)CC3)COC2=O)cc1, which MIC50 is on record?
Its MIC50 is 2.6 µg/mL (≈ 4.61 µM).

For O=C1OCC(OCCN2CCN(c3cc4c(cc3F)c(=O)c(C(=O)O)cn4-c3ccc(F)cc3)CC2)=C1c1ccccc1OCc1ccccc1, which MIC50 is on record?
Its MIC50 is 0.58 µg/mL (≈ 0.836 µM).

With O=C(O)c1cn(C2CC2)c2cc(N3CCNCC3)c(F)cc2c1=O [CIPROFLOXACIN] as the compound, how does the MIC50 read?
The MIC50 was 2.7 µg/mL (≈ 8.15 µM).

Test system: Staphylococcus aureus
Assay: Antimicrobial activity against […] Staphylococcus aureus ATCC 25923 after 8 to 10 hrs by MTT proliferation assay
Format: functional
Summary of the method: as §1

With CCn1cc(C(=O)O)c(=O)c2cc(F)c(N3CCN(CCOC4=C(c5ccc(Cl)cc5)C(=O)OC4)CC3)cc21 as the compound, how does the MIC50 read?
Its MIC50 is 15.9 µg/mL (≈ 28.6 µM).

Which MIC50 does the source give for CCn1cc(C(=O)O)c(=O)c2cc(F)c(N3CCN(CCOC4=C(c5ccc(Cl)cc5)C(=O)OC4)CC3)nc21 here?
The MIC50 was 24.9 µg/mL (≈ 44.7 µM).

Which MIC50 does the source give for O=C1OCC(OCCN2CCN(c3cc4c(cc3F)c(=O)c(C(=O)O)cn4-c3ccc(F)cc3)CC2)=C1c1ccc(Cl)cc1 here?
Its MIC50 is 7.8 µg/mL (≈ 12.5 µM).

With O=C1OCC(OCCN2CCN(c3cc4c(cc3F)c(=O)c(C(=O)O)cn4C3CC3)CC2)=C1c1ccc(Cl)cc1 as the compound, how does the MIC50 read?
The MIC50 was 0.49 µg/mL (≈ 0.863 µM).

Which MIC50 does the source give for O=C1OCC(OCCN2CCN(c3cc4c(cc3F)c(=O)c(C(=O)O)cn4-c3ccc(F)cc3)CC2)=C1c1cccc(Br)c1 here?
The MIC50 was 0.39 µg/mL (≈ 0.585 µM).

For CCn1cc(C(=O)O)c(=O)c2cc(F)c(N3CCN(CCOC4=C(c5cccc(Br)c5)C(=O)OC4)CC3)nc21, which MIC50 is on record?
The MIC50 was 13.1 µg/mL (≈ 21.8 µM).

For CCn1cc(C(=O)O)c(=O)c2cc(F)c(N3CCN(CCOC4=C(c5ccc(Br)cc5)C(=O)OC4)CC3)cc21, which MIC50 is on record?
Its MIC50 is 21.6 µg/mL (≈ 36 µM).

For O=C1OCC(OCCN2CCN(c3cc4c(cc3F)c(=O)c(C(=O)O)cn4-c3ccc(F)cc3)CC2)=C1c1ccc(Br)cc1, which MIC50 is on record?
The MIC50 was 11.1 µg/mL (≈ 16.7 µM).

Which MIC50 does the source give for O=C1OCC(OCCN2CCN(c3cc4c(cc3F)c(=O)c(C(=O)O)cn4C3CC3)CC2)=C1c1ccc(Br)cc1 here?
Its MIC50 is 8.5 µg/mL (≈ 13.9 µM).

With Cc1ccc(C2=C(OCCN3CCN(c4cc5c(cc4F)c(=O)c(C(=O)O)cn5-c4ccc(F)cc4)CC3)COC2=O)cc1 as the compound, how does the MIC50 read?
The MIC50 was 0.45 µg/mL (≈ 0.748 µM).

Which MIC50 does the source give for Cc1ccc(C2=C(OCCN3CCN(c4cc5c(cc4F)c(=O)c(C(=O)O)cn5C4CC4)CC3)COC2=O)cc1 here?
Its MIC50 is 0.53 µg/mL (≈ 0.968 µM).

With COc1ccc(C2=C(OCCN3CCN(c4cc5c(cc4F)c(=O)c(C(=O)O)cn5C4CC4)CC3)COC2=O)cc1 as the compound, how does the MIC50 read?
The MIC50 was 6.5 µg/mL (≈ 11.5 µM).

For O=C1OCC(OCCN2CCN(c3cc4c(cc3F)c(=O)c(C(=O)O)cn4-c3ccc(F)cc3)CC2)=C1c1ccccc1OCc1ccccc1, which MIC50 is on record?
The MIC50 was 2.1 µg/mL (≈ 3.03 µM).

For O=C(O)c1cn(C2CC2)c2cc(N3CCNCC3)c(F)cc2c1=O [CIPROFLOXACIN], which MIC50 is on record?
The MIC50 was 6.82 µg/mL (≈ 20.6 µM).

Test system: not listed separately
Assay: Inhibition of Staphylococcus aureus TyrRS expressed in Escherichia coli assessed as tRNA aminoacylation pre-incubated for 10 mins using Escherichia coli MRE600 tRNA and L-[ring-3,5-3H]tyrosine by liquid scintillation counting
Summary of the method: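 S. aureus TyrRS overexpressed in E. coli and purified to about 98% (SDS–PAGE). Enzyme (0.2 nM) preincubated with inhibitor range 10 min at room temperature, then prewarmed mix added at 37 °C. Aliquots quenched in cold 7% TCA, filtered, scintillation counted. Kept linear, under 50% tRNA acylation.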

With O=C1OCC(OCCN2CCOCC2)=C1c1ccc(O)cc1 as the compound, how does the pIC50 read?
Its pIC50 is 7.00.
